RGS4 block = human RGS4 inhibition. P49798. B-score at 10 µM. HEK293 M3R/RGS4 inducible, Fluo-4 calcium flux; stronger effect = higher value; triggered by carbachol at its EC20. actives 0.45% (n = 310,000). AID 463165;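 active means B-score, a plate-corrected calcium signal, over three deviations above library mean, with baseline fluorescence within five deviations of library mean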;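 further: RGS4 expression induced by doxycycline in cells with stable M3 receptor; B-score is computed from the integrated fluorescence ratio over baseline after carbachol; higher B-score means a larger calcium signal and so more RGS4 inhibition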
Target sequence (P49798 whole entry, looked up): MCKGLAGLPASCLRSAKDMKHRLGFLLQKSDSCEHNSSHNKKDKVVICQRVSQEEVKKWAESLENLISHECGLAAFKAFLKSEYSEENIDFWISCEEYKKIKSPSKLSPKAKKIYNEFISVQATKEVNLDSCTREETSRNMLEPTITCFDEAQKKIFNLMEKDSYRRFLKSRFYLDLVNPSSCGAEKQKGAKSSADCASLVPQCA
MrgX1 allo act = allosterically activates human MrgX1 receptor signaling. Q96LB2. MrgX1-HEK293, Fluo-4 calcium flux, FDSS; stronger effect = higher value. B-score at 10 µM. actives 0.63% (n = 310,000). AID 588675;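 active means plate-corrected calcium response at least 3 library SD above typical, normal starting fluorescence, not activating the receptor alone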;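 further: compound read alongside a low EC10 to EC30 dose of BAM8-22 agonist; peak minus trough fluorescence over baseline measured at the second addition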
Target sequence (Q96LB2 whole entry, looked up): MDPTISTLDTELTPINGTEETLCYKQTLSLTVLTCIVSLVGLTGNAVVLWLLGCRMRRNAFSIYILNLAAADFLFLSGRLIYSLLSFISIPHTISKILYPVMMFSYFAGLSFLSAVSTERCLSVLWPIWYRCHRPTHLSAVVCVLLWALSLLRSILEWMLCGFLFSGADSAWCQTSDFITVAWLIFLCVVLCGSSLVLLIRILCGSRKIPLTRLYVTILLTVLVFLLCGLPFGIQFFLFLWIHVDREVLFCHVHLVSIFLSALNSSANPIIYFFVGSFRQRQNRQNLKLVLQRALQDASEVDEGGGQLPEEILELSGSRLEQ
MrgX1 antagonist = blocks BAM8-22 activation of human MrgX1 receptor. B-score at 10 µM. Q96LB2. MRGX1-HEK293 calcium flux, Fluo-4, BAM8-22 antagonism; stronger effect = lower value. AID 588676. actives 1.3% (n = 310,000);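 active means calcium-response B-score plate-corrected more than 3 library SD below zero, starting fluorescence within 5 deviations, no agonist response on first addition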;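 further: peak minus trough fluorescence over baseline after final BAM8-22 challenge near maximal dose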
MrgX1 ag = activates human MrgX1 receptor signaling; Q96LB2; MrgX1-HEK293 cells, Fluo-4 calcium fluorescence, agonist mode; stronger effect = higher value; B-score at 10 µM; actives 0.44% (n = 310,000); AID 588627;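 active means calcium response B-score plate-corrected fluorescence ratio at least 3 library SD, with starting fluorescence B-score inside 5 SD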
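Material: MrgX1-expressing HEK293 cells / Dosing: compound as first of three additions / Incubation: overnight seeding, then 1 h dark dye loading / Signal: Fluo-4 NW calcium fluorescence / Evaluation: B-scored fluorescence response ratio / Benchmarks: positive and negative control wells on each plate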
RGS4 pot = RGS4 potentiation or activation; HEK293 M3R/inducible RGS4, carbachol calcium flux Fluo4; stronger effect = lower value; B-score at 10 µM; actives 0.92% (n = 310,000);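 active means B-score of the integrated calcium signal more than 4 SD below the library mean, with starting fluorescence not abnormally high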;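 further: negative B-score means reduced calcium response which marks RGS4 activation or potentiation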
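Test system: HEK293 cells with stable M3R and inducible RGS4; also added: carbachol at ECmax as muscarinic agonist stimulus; schedule: dye loading 30 min 37 °C, buffer rest 30 min RT; technique: kinetic calcium fluorescence imaging with Fluo4-AM dye, 2 µM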
MrgX1 ant reconf = human MrgX1 receptor antagonism, re-confirmation screen | actives 19% (n = 2,300) | remaining BAM8-22 calcium response % of control (stronger effect = lower value), % at 10 µM | MrgX1-HEK293, BAM8-22 calcium flux, Fluo-4; stronger effect = lower value | AID 602420 | shares compounds with MrgX1 antagonist;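 active means remaining agonist calcium response no higher than 100% minus 3 SD of agonist-only control wells, with starting fluorescence near control levels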;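 further: agonist BAM8-22 given at a near maximal EC90 to ECmax level; peak minus minimum fluorescence divided by baseline after agonist addition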
HEK293 Ca flux = counter-screen for MrgX1 antagonists: effect in parental HEK293 cells. shares compounds with MrgX1 antagonist. Fluo-4 calcium fluorescence, FDSS. fluorescence ratio F(max-min)/F0 at 10 µM. actives 2% (n = 4,000). AID 624111;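 active means duplicate-averaged calcium fluorescence ratio at least three times the standard deviation of buffer wells, a nonspecific response in parental cells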
HEK293 Ca counter = MrgX1 allosteric activator counter-screen hit in parental HEK293 cells; parental HEK293 calcium flux, Fluo-4 fluorescence ratio; stronger effect = higher value; fluorescence ratio F(max-min)/F0 at 10 µM; AID 624114; shares compounds with MrgX1 antagonist; actives 0.4% (n = 4,000);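 active means calcium fluorescence ratio, averaged over duplicates, at least 3 SD of the buffer-well ratio, meaning a nonspecific response in receptor-free cells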;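 further: untransfected parental HEK293 lacking MrgX1 used as counterscreen for MrgX1 allosteric activators; fluorescence change taken during the second addition on a kinetic imager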
HEK293 Ca cntr2 = activity in parental HEK293 cells lacking MrgX1 receptor; shares compounds with MrgX1 antagonist; Fluo-4 calcium fluorescence (FDSS); stronger effect = higher value; fluorescence ratio F(max-min)/F0 at 10 µM; actives 8.7% (n = 4,000);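 active means calcium fluorescence ratio at least three times the spread of buffer wells, meaning a non-specific response in parental cells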
Starred values were filed as active, the others as inactive; i = inactive; · = no result shown. This is a sample that favours compounds with a hit; in the whole collection about 3.5% have one here.

SMILES | RGS4 block | MrgX1 allo act | MrgX1 antagonist | MrgX1 ag | RGS4 pot | MrgX1 ant reconf | HEK293 Ca flux | HEK293 Ca counter | HEK293 Ca cntr2
Cc1ccc(S(=O)(=O)n2c(C)nc3ccccc32)cc1 | i | i | i | i | i | · | · | · | ·
Cc1ccc(NC(=O)C2CCN(S(=O)(=O)c3ccc4c(c3)NC(=O)C(C)S4)CC2)cc1Cl (stereo unspecified) | i | i | -4.6* | i | i | 85.5%* | i | i | i
CCOC(=O)c1nnc(-c2ccccc2)nc1N1CCSCC1 | i | i | -5.58* | i | i | i | i | i | i
Cc1cccc(C(=O)NCC(=O)N2CCN(S(=O)(=O)c3ccccc3)CC2)c1 | i | i | -4.57* | i | i | i | i | i | i
CCc1nc2ccc(C(=O)NCc3ccccc3)cc2nc1CC | i | i | -8.32* | i | i | i | i | i | i
CCOc1c(OC)cccc1C1CC(=O)Nc2cc3c(cc21)OCCO3 (stereo unspecified) | i | i | -4.89* | i | i | i | i | i | i
O=C(Nc1ccc(Cl)cc1)c1cc2c(cc1O)[nH]c1ccccc12 | i | i | -4.89* | i | i | 54.0%* | i | i | i
COc1ccc(S(=O)(=O)N(CCc2ccccc2)CC(N)=O)cc1 | i | i | -5.44* | i | i | i | i | i | i
O=C(NCCN1CCN(C(=O)Nc2ccccc2)CC1)Nc1ccccc1 | i | i | -6.1* | i | i | i | i | i | i
O=C(CCNC(=O)c1ccccc1Cl)Nc1nc(-c2ccc(F)cc2)cs1 | i | i | -5.45* | i | i | i | i | i | i
CCOc1ccc(NC(=O)CSc2nc3ccccc3c(=O)n2CCCC(=O)NCCCN2CCCC2=O)cc1 | i | i | i | i | i | · | · | · | ·
Cc1ccccc1NC(=O)c1ccco1 | i | i | i | i | i | · | · | · | ·
CCN(CC)CCNc1ccnc2cc(Cl)ccc12 | i | i | i | i | i | · | · | · | ·
O=C(O)CNC(=O)c1ccccc1Br | i | i | i | i | i | · | · | · | ·
CC(C)(C)C(=O)N1CCN(C(=O)c2ccco2)CC1 | i | i | i | i | i | · | · | · | ·
COC(=O)[C@H](C)[C@@H]1C[C@@]1(C)[C@@H](NC(=O)OCc1ccccc1)c1ccccc1 | i | i | -5.45* | i | i | 75.3%* | i | i | i
COc1ccc2c(c1)[nH]c1c(N3CCSCC3)ncnc12 | i | i | -11.8* | i | i | 49.7%* | i | i | i
COc1ccccc1NC(=O)COc1cccc2c1CCNC2=O | i | i | i | i | i | · | · | · | ·
CCN1CCN(C(=O)CN(c2cc(OC)ccc2OC)S(C)(=O)=O)CC1 | i | i | i | i | i | · | · | · | ·
COc1ccc(N2CCN(C(=O)Cn3nnc(-c4cccs4)n3)CC2)cc1 | i | i | -5.17* | i | i | i | i | i | i
O=C(N/N=C\c1cc(Br)c(Br)o1)c1cncc(Br)c1 | i | i | i | i | i | · | · | · | ·
COc1ccc(OCC(=O)N2CCc3c([nH]c4ccccc34)C2c2ccccn2)cc1 (stereo unspecified) | i | i | -6.4* | i | i | i | i | i | i
O=C(CSc1nnc(CNC(=O)c2ccc(F)cc2)o1)NCc1ccccc1Cl | i | i | i | i | i | · | · | · | ·
Clc1ccccc1CNc1nc2ccccc2n2cnnc12 | i | i | i | i | i | · | · | · | ·
O=C(O)CCNC(=O)C12CC3CC(CC(C3)C1)C2 | i | i | -8.06* | i | i | i | i | i | i
SMILES | RGS4 block | MrgX1 allo act | MrgX1 antagonist | MrgX1 ag | RGS4 pot | MrgX1 ant reconf | HEK293 Ca flux | HEK293 Ca counter | HEK293 Ca cntr2
COc1cccc(CN(CC(=O)NCc2ccccc2)C(=O)c2csnn2)c1 | i | i | i | i | i | · | · | · | ·
Cc1ccc2[nH]c(=O)c(CN(CCN3CCOCC3)C(=O)Nc3ccc(F)cc3)cc2c1 | i | i | -5.15* | i | i | i | i | i | i
O=C(NCC(c1ccco1)N1CCc2ccccc2C1)c1ccc(Br)cc1 (stereo unspecified) | i | i | i | i | i | · | · | · | ·
NCCNc1ccc(C(=O)N2c3ccccc3Sc3ccccc32)cc1[N+](=O)[O-] | i | i | i | i | i | · | · | · | ·
O=C(CN1C2CCCC1CC(NC(=O)C1CCCCC1)C2)Nc1ccccc1 (stereo unspecified) | i | i | i | i | i | · | · | · | ·
CC(NS(=O)(=O)c1ccccc1Cl)C1CC2CCC1C2 (stereo unspecified) | i | i | i | i | i | · | · | · | ·
Cc1cc(S(=O)(=O)N2CCCC(C(=O)Nc3ccc(C(=O)O)cc3)C2)ccc1Cl (stereo unspecified) | i | i | i | i | i | · | · | · | ·
CCOc1ccc(N2C(=O)CC(Sc3n[nH]c(-c4ccccc4)n3)C2=O)cc1 (stereo unspecified) | i | i | -5.02* | i | i | i | i | i | i
COc1ccc(C2(C(=O)Nc3ccc(C)cc3)CCOCC2)cc1 | i | i | i | i | i | · | · | · | ·
CCOc1ncccc1C(=O)Nc1nnc(C)s1 | i | i | -4.77* | i | i | i | i | i | i
Cc1cc(=O)[nH]c(SCCOc2ccc(OC(C)C)cc2)n1 | i | i | -6.72* | i | i | i | i | i | i
COCCNC(=O)C1(C(F)(F)F)CC(CCCO)CCCO1 (stereo unspecified) | i | i | i | i | i | · | · | · | ·

Compound activity as filed in PubChem.
